Data reported in ChEMBL document CHEMBL1138446, “The design, synthesis, and antiviral activity of monofluoro and difluoro analogues of 4'-azidocytidine against hepatitis C virus replication: the discovery of 4'-azido-2'-deoxy-2'-fluorocytidine and 4'-azido-2'-dideoxy-2',2'-difluorocytidine” (J Med Chem, 2009).

Tests used:
Hepatitis C virus = assay: Antiviral activity against HCV 1b infected in human 2209-23 cells by replicon assay; format: functional, organism-based, Hepacivirus hominis
[1] = Cytotoxicity against human 2209-23 cells assessed as cell viability by WST-1 assay; format: cell-based
Outline: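 Viability of the same 2209-23 replicon cells was measured by the WST-1 assay. Values are reported as CC50.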

[2] = Antiproliferative activity against human 2209-23 cells assessed as [3H]thymidine incorporation by scintillation proximity assay; format: cell-based
Outline: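 Proliferation of the GT-1b stable replicon line 2209-23 was measured as tritiated thymidine incorporation into cellular DNA by scintillation proximity assay. Values are reported as IC50.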

[3] = Inhibition of HCV NS5B polymerase-mediated RNA synthesis; design: species or system Hepacivirus hominis

| Compound | EC50 (Hepatitis C virus) [µM] | EC50 [3] [µM] | CC50 [1] [µM] | IC50 [2] [µM] |
| --- | --- | --- | --- | --- |
| [N-]=[N+]=N[C@]1(CO)O[C@@H](n2ccc(N)nc2=O)[C@H](O)[C@@H]1F | > 100 | – | > 100 | – |
| [N-]=[N+]=N[C@]1(CO)O[C@@H](n2ccc(N)nc2=O)[C@H](F)[C@@H]1O | 4.02 | – | > 100 | > 100 |
| Nc1ccn([C@@H]2O[C@H](CO)[C@@H](O)[C@@H]2F)c(=O)n1 | 0.114 | – | > 100 | 0.174 |
| [N-]=[N+]=N[C@]1(CO)O[C@@H](n2ccc(N)nc2=O)[C@@H](O)[C@@H]1O | 0.171 | – | > 1000 | > 100 |
| [N-]=[N+]=N[C@]1(CO)O[C@@H](n2ccc(N)nc2=O)[C@H](O)[C@@H]1O [4'-AZIDOCYTIDINE] | 1.28 | 1.28 | > 2000 | > 100 |

Second part, led by results:

| EC50 (Hepatitis C virus) [µM] | EC50 [3] [µM] | Compound | CC50 [1] [µM] | IC50 [2] [µM] |
| --- | --- | --- | --- | --- |
| > 100 | – | [N-]=[N+]=N[C@]1(CO)O[C@@H](n2ccc(N)nc2=O)[C@H](O)[C@H]1F | > 100 | – |
| 0.066 | – | [N-]=[N+]=N[C@]1(CO)O[C@@H](n2ccc(N)nc2=O)C(F)(F)[C@@H]1O | > 100 | – |
| 0.024 | – | [N-]=[N+]=N[C@]1(CO)O[C@@H](n2ccc(N)nc2=O)[C@@H](F)[C@@H]1O [RO-0622] | > 100 | > 100 |
